# Assay results published in ChEMBL document CHEMBL2311355, “A class of 5-nitro-2-furancarboxylamides with potent trypanocidal activity against Trypanosoma brucei in vitro” (J Med Chem, 2013).
# What was measured:
# [1] = Selectivity index, ratio of EC50 for human HeLa cells to EC50 for bloodstream form of Trypanosoma brucei brucei 427; format: toxicity, cell-based; settings: read-out: Ratio EC50
# [2] = system: Trypanosoma brucei brucei; experiment: Trypanocidal activity against bloodstream form of Trypanosoma brucei brucei 427 after 72 hrs by Alamar blue assay; format: functional, organism-based; settings: Trypanosoma brucei, 427, 72 h
# Procedure, shortened: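 Bloodstream-form T. b. brucei strain 427 grown at 37°C in HMI9 with 10% fetal calf serum and 2.5 µg ml-1 G418, exposed to serially diluted compounds for 72 h. Viability read by Alamar Blue. Four replicates; EC50 ± standard deviation and slope factor from curve fitting.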
# [3] = system: HeLa; experiment: Cytotoxicity against human HeLa cells after 65 hrs by Alamar blue assay; format: cell-based
# [4] = system: Trypanosoma brucei brucei; experiment: Ratio of nifurtimox EC50 to compound EC50 for bloodstream form of wild type Trypanosoma brucei brucei 427; format: functional
# [5] = system: Trypanosoma brucei rhodesiense; experiment: Trypanocidal activity against Trypanosoma brucei rhodesiense Z310 after 72 hrs by Alamar blue assay; format: functional, organism-based; settings: Z310, 72 h
# Procedure, shortened: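 T. b. rhodesiense strain Z310 cultured at 37°C in HMI9 with 10% fetal calf serum, without G418, and exposed to compounds for 72 h. Alamar Blue viability read-out. Four replicates; EC50 ± standard deviation from curve fitting.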
# [6] = system: Trypanosoma brucei; experiment: Antitrypanosomal activity against trypomastigote form of Trypanosoma brucei; format: functional, organism-based
# Procedure, shortened: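 Bloodstream-form T. b. brucei strain 427 grown at 37°C in HMI9 with 10% fetal calf serum and 2.5 μg ml-1 G418; viability read by Alamar Blue after 72 h compound exposure. Four replicates, EC50 ± standard deviation and slope factor from curve fitting.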
# [7] = system: Trypanosoma brucei; experiment: Trypanocidal activity against bloodstream form of N-(4-(allyloxy)-3-(trifluoromethyl)phenyl)-5-nitrofuran-2-carboxamide-resistant Trypanosoma brucei after 72 hrs by Alamar blue assay; format: functional, organism-based
# [8] = Selectivity ratio of EC50 for bloodstream form of N-(4-(allyloxy)-3-(trifluoromethyl)phenyl)-5-nitrofuran-2-carboxamide-resistant Trypanosoma brucei to EC50 for bloodstream form of wild type Trypanosoma brucei brucei 427; format: functional
# [9] = Selectivity ratio of EC50 for bloodstream form of nifurtimox-resistant Trypanosoma brucei to EC50 for bloodstream form of wild type Trypanosoma brucei brucei 427; format: functional
# [10] = system: Trypanosoma brucei; experiment: Trypanocidal activity against bloodstream form of nifurtimox-resistant Trypanosoma brucei after 72 hrs by Alamar blue assay; format: functional, organism-based
Structure (SMILES),selectivity ratio [1],EC50 [2] [nM],EC50 [3] [nM],also measured
O=C(Nc1cccc(Br)c1)c1ccc([N+](=O)[O-])o1,> 192,104,> 20000,–
CCc1cc(C(N)=O)c(NC(=O)c2n[nH]cc2[N+](=O)[O-])s1,–,> 300000,> 20000,–
CCOC(=O)c1cc(CC)sc1NC(=O)c1ccco1,–,> 20000,> 20000,–
COc1ccc(NC(=O)c2ccc([N+](=O)[O-])o2)cc1C,> 525,38,> 20000,–
COc1cccc(NC(=O)c2ccc([N+](=O)[O-])o2)c1,> 345,58.6,> 20000,–
O=C(NCc1ccccn1)c1ccc([N+](=O)[O-])o1,> 68,291,> 20000,–
CCc1cc(C(=O)NCCO)c(NC(=O)c2ccc([N+](=O)[O-])o2)s1,> 253,79.6,> 20000,–
CCOC(=O)c1cc(CC)sc1NC(=O)c1ccc([N+](=O)[O-])o1,> 640,31.3,> 20000,Ratio EC50 [4]: 100; EC50 [5]: 44.2 nM
CCc1cc(C(N)=O)c(NCc2ccc([N+](=O)[O-])o2)s1,> 4,5300,> 20000,–
O=C(NNC(=O)c1ccc([N+](=O)[O-])o1)c1ccc2ccccc2c1,–,–,–,EC50 [6]: 130 nM
O=C(Nc1cc(C(F)(F)F)cc(C(F)(F)F)c1)c1ccc([N+](=O)[O-])o1,> 78,128,> 10000,–
COC(=O)c1ccc([N+](=O)[O-])o1,–,67000,> 20000,–
O=C(Nc1ccccc1)c1ccco1,–,> 20000,> 20000,–
CCc1cc(C(N)=O)c(NC(=O)c2cccc([N+](=O)[O-])c2)s1,> 8,2600,> 20000,–
Nc1nc(N)nc(Nc2ccc([As]3SCC(CO)S3)cc2)n1 (stereo not given) [MELARSOPROL],–,–,–,EC50 [5]: 7.8 nM
O=C(NC1CCCCC1)c1ccc([N+](=O)[O-])o1,> 86,231,> 20000,–
CCCCOC(=O)c1cc(CC)sc1NC(=O)c1ccc([N+](=O)[O-])o1,> 625,32.6,> 20000,–
C=CCOc1ccc(NC(=O)c2ccc([N+](=O)[O-])o2)cc1C(F)(F)F,> 8330,2.4,> 20000,EC50 [7]: 29.3 nM; Ratio EC50 [4]: 1000; Ratio EC50 [8]: 14; Ratio EC50 [9]: 3; EC50 [5]: 2.9 nM; EC50 [10]: 7.8 nM
COc1ccc(NC(=O)c2ccc([N+](=O)[O-])o2)cc1C(F)(F)F,> 2560,7.8,> 20000,–
COC(=O)c1ccc(NC(=O)c2ccc([N+](=O)[O-])o2)cc1,> 29,680,> 20000,–
N=C(N)c1ccc(OCCCCCOc2ccc(C(=N)N)cc2)cc1 [PENTAMIDINE],–,–,–,EC50 [7]: 1.1 nM; Ratio EC50 [9]: 2
CCc1cc(C(N)=O)c(N)s1,–,32600,> 20000,–
O=C(Nc1ccc(Cl)cc1)c1ccc([N+](=O)[O-])o1,> 48,412,> 20000,–
CCCCc1cc(C(=O)OCC)c(NC(=O)c2ccc([N+](=O)[O-])o2)s1,> 160,125,> 20000,–

Structure (SMILES),selectivity ratio [1],EC50 [2] [nM],EC50 [3] [nM],also measured
O=C(Nc1ccccc1)c1ccc([N+](=O)[O-])o1,> 710,28.1,> 20000,–
CCc1cc(C(N)=O)c(NC(=O)c2ccccc2[N+](=O)[O-])s1,–,26100,> 20000,–
COc1ccc(NC(=O)c2ccc([N+](=O)[O-])o2)cc1,> 261,76.5,> 20000,–
Cc1csc(N)c1C(N)=O,–,65100,> 20000,–
C=CCOc1ccc(NC(=O)c2ccc([N+](=O)[O-])o2)cc1,> 258,7.73,> 20000,–
CCc1cc(C(=O)O)c(NC(=O)c2ccc([N+](=O)[O-])o2)s1,–,959,> 20000,–
CCNC(=O)c1cc(CC)sc1NC(=O)c1ccc([N+](=O)[O-])o1,> 136,147,> 20000,EC50 [5]: 202 nM
O=C(Nc1cccs1)c1ccc([N+](=O)[O-])o1,> 322,62.6,> 20000,–
C=CCOc1ccc(N(CC=C)C(=O)c2ccc([N+](=O)[O-])o2)cc1C(F)(F)F,> 9,2200,> 20000,–
O=C(Nc1ccc(C(F)(F)F)cc1)c1ccc([N+](=O)[O-])o1,> 158,126,> 20000,EC50 [5]: 159 nM
CCOC(=O)c1ccsc1NC(=O)c1ccc([N+](=O)[O-])o1,> 278,72.3,> 20000,–
O=C(Nc1cccc(C(F)(F)F)c1)c1ccc([N+](=O)[O-])o1,> 4450,4.69,> 20000,EC50 [5]: 9.4 nM
CCc1cc(C(=O)OC)c(NC(=O)c2ccc([N+](=O)[O-])o2)s1,> 950,21,> 20000,–
O=C(NCc1cccc(C(F)(F)F)c1)c1ccc([N+](=O)[O-])o1,> 1150,17.4,> 20000,–
COc1cc(NC(=O)c2ccc([N+](=O)[O-])o2)cc(C(F)(F)F)c1,> 752,26.6,> 20000,–
O=C(Nc1ccc(O)c(C(F)(F)F)c1)c1ccc([N+](=O)[O-])o1,> 9,2200,> 20000,–
O=[N+]([O-])c1ccc(CNc2ccccc2)o1,–,113000,> 20000,–
CCc1cc(C(N)=O)c(NC(=O)c2ccc([N+](=O)[O-])o2)s1,> 1160,17.3,> 20000,EC50 [5]: 23.1 nM
O=C(Nc1ccc(O)cc1)c1ccc([N+](=O)[O-])o1,> 50,394,> 20000,–
CC1CS(=O)(=O)CCN1/N=C/c1ccc([N+](=O)[O-])o1 (stereo not given) [NIFURTIMOX],38,–,91200,EC50 [7]: 7300 nM; Ratio EC50 [8]: 3; EC50 [5]: 1710 nM
O=C(NCc1ccccc1)c1ccc([N+](=O)[O-])o1,> 732,27.3,> 20000,–
CCCCNC(=O)c1cc(CC)sc1NC(=O)c1ccc([N+](=O)[O-])o1,> 60,336,> 20000,–
CCc1cc(C(N)=O)c(NC(=O)c2ccc([N+](=O)[O-])cc2)s1,–,> 20000,> 20000,–
